TDP2 absorb: TDP2 (human) inhibition, absorbance primary screen; recombinant TDP2, T5PNP hydrolysis, p-nitrophenol absorbance 415 nm; inhibition, % at 12.8 µM; 370,000 compounds, 0.34% hits;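 active = inhibition above the mean of all tested compounds plus 3 SD, set per campaign, cut at about 25% in these data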;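 note: 0% = DMSO with enzyme and 100% = buffer with substrate but no TDP2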
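System: recombinant human TDP2 / Amount: 120 nM TDP2 per well / Also added: 5 mM T5PNP chromogenic substrate / Doses: 12.8 µM single point, 1% DMSO / Incubation: 2 h at 37 °C / Detection: p-Nitrophenol epi absorbance / Evaluation: % inhibition relative to enzyme-containing and enzyme-free wells / Repeats: singlicate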
LEDGF integ inh: blocks HIV-1 LEDGF/p75-dependent DNA integration | TR-FRET IN-LEDGF/p75 DNA integration, Eu/Cy5 | inhibition, % at 3.7 µM | 370,000 compounds, 0.64% hits | AID 743269;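 active = inhibition above the screen-wide mean plus 3 SD, cut at about 13% in these data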;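 note: signal is the Cy5 over europium emission ratio at 671 and 618 nm; 0% = plate median of compound wells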
NSD2 inh: blocks human histone methyltransferase NSD2 | O96028 | NSD2 peptide methylation, AlphaScreen, 120 min | inhibition, % at 12.5 µM | 310,000 compounds, 0.54% hits | AID 743445; in the data active = inhibition above about 50%
UCH37 inh: human UCH37 deubiquitinating enzyme inhibition. purified proteasome/UCH37, Ub-AMC cleavage fluorescence. inhibition, % (test concentration not listed). 330,000 compounds, 0.33% hits. Q9Y5K5. AID 588478;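 active = mean inhibition over replicate wells above about 20%, limit read from the data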;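 note: 0% = compound-free wells with enzyme and 100% = wells lacking proteasome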
Target sequence (Q9Y5K5 whole entry, looked up): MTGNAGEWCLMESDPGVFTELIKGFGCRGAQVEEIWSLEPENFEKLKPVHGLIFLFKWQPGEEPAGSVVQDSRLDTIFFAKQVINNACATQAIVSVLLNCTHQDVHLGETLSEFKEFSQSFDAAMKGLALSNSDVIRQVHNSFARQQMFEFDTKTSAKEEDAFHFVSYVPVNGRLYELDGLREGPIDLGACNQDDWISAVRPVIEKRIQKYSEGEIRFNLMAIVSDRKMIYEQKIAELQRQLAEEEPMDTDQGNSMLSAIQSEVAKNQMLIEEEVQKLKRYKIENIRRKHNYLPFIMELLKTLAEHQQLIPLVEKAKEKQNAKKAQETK
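Material: human UCH37 enzyme supplied as purified proteasome complex / Amount: 0.15 nM proteasome as dispensed / Buffer or medium: pH 7.4 Tris-HCl (50 mM) with ovalbumin, ATP-MgCl2, DTT / Times: preincubation 30 min, reaction 25 min, room temperature / Technique: AMC fluorescence from Ub-AMC cleavage, excitation 355 nm, emission 460 nm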
Casp6 inh: blocks human caspase-6 cleavage activity; AID 686996; 350,000 compounds, 0.53% hits; P55212; purified caspase-6, Z-VEID-R110 cleavage fluorescence; inhibition, % at 12.5 µM;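 active = mean inhibition across replicates at least about 35%, with every replicate also reaching that limit, limit read from the data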;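 note: 0% = median of neutral control wells and 100% = no fluorescence left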
Alpha artifact: interferes with AlphaScreen signal, flagging NSD2 false positives. shares compounds with NSD2 inh. AlphaScreen artifact counterscreen, preloaded methylated H4 peptide. AC35, µM (top dose mostly 10 µM), inactives show top-dose activity change, negative = signal loss. 1,500 compounds, 9.4% hits. AID 1053174; call rule not given here
An asterisk follows results filed as active; x = not tested or not shown. Rows were chosen to be rich in hits. Some 1.3% of all compounds tested hit in one or more screens of this group.

SMILES | TDP2 absorb | LEDGF integ inh | NSD2 inh | UCH37 inh | Casp6 inh | Alpha artifact
COc1ccc(NC(=O)CN(C)C(=O)c2cc(-c3ccncc3)nc3ccccc23)cc1 | -6 | -6 | 0 | 2 | -147 | x
CC1C(=O)NN=C1C(=O)NN=Cc1cccs1 (configuration not stated) | x | x | x | 10 | x | x
Cc1cc(C(=O)NP(=O)(N2CCOCC2)N2CCOCC2)c(C)n1-c1ccc(Br)cc1 | 7 | 0 | -1 | 4 | 3 | x
COC(=O)c1ccccc1NC(=S)N1CCC(N2CCCCC2)CC1 | -6 | -2 | -3 | 1 | -9 | x
ON=C(CN(O)/C=C1/C=CC=N1)c1cccs1 | x | x | x | 4 | x | x
CCOc1ccccc1NC(=O)CSc1nc2nc(-c3cccs3)cc(C(F)(F)F)c2c(=O)[nH]1 | -4 | -10 | 84* | -31 | -2 | -1%
CN1CCN(c2cccc3c2S(=O)(=O)N[C@H](Cc2ccccc2)CO3)CC1 | -17 | 3 | x | x | -10 | x
COc1ccc(NC(=O)Nc2ccccc2SC)cc1OC | 1 | -7 | 2 | 1 | 1 | x
O=C1Cc2ccccc2C(=O)N1c1ccccc1 | -2 | 10 | 86* | -6 | 26 | -7%
Cc1ccnc(-n2c(C)cc(C=NNC(=O)COc3cccc4cccnc34)c2C)c1 | x | x | x | 8 | x | x
CC(=NNC(=O)CC(C)C)c1c(C(F)(F)F)[nH]n(-c2nc3ccccc3s2)c1=O | x | x | x | 4 | x | x
COc1ccc(/C(O)=C2\C(=O)C(=O)N(Cc3ccco3)C2c2cc(OC)ccc2OC)cc1 (configuration not stated) | 7 | 1 | 2 | 11 | x | x
COc1ccc(CCNc2c([N+](=O)[O-])ncn2C)cc1OC | -2 | -5 | 61* | 9 | 1 | -3%
CCCC(=O)Nc1nc2ccc(OC)cc2s1 | 0 | 4 | x | 4 | 1 | x
CCn1c(O)c(C=NN=C2CCCCC2)c2cc(C3=NNC(=O)CC3)ccc21 | x | x | x | -5 | x | x
CC(=O)Nc1ccccc1C(=O)C(=O)Nc1cccc(Br)c1 | 10 | -2 | -1 | 1 | 0 | x
CN(C1=C(N2CCOCC2)C(=O)c2ccccc2C1=O)c1ccccc1 | -2 | -1 | 76* | 7 | x | 2.9µM*
Cc1cccc(C)c1OCC(O)CNS(=O)(=O)c1ccccc1C(=O)N1CCCCC1 (configuration not stated) | 4 | 0 | 105* | 1 | x | -6%
Cc1nc2ccc(NS(=O)(=O)c3ccc(F)cc3F)cc2s1 | 4 | -1 | -1 | -2 | 3 | x
COC(=O)c1ccc(/C=N/N2CCN(Cc3ccccc3)CC2)cc1 | 3 | 0 | 52* | x | x | -6%
O=C(Nc1cc(F)ccc1F)N1CCN(c2ccnc3cc(Cl)ccc23)CC1 | 3 | 3 | 61* | 4 | -1 | 0%
O=c1[nH]c(NCCO)c(N=Cc2ccccc2)c(=O)[nH]1 | 3 | 3 | 104* | 17 | -1 | 3%
O=[N+]([O-])c1cc2ncccc2c2ncccc12 | -3 | -4 | 56* | x | 0 | -6%
O=C(Nc1nc(-c2ccco2)c(-c2ccco2)s1)c1ccc(F)cc1F | -5 | 11 | 0 | -28 | 4 | x
CCN(CC)CCCNC(=O)c1cc2c(Cl)nc3ccccc3c2s1 | 0 | 1 | 80* | 3 | x | -4%
SMILES | TDP2 absorb | LEDGF integ inh | NSD2 inh | UCH37 inh | Casp6 inh | Alpha artifact
CC1=NNC(=O)C1CCC(=O)NN=Cc1ccc(Cl)cc1 (configuration not stated) | x | x | x | 5 | x | x
CC(=O)C1=C(C)NC2(O)c3ccccc3C(=O)C12O (configuration not stated) | 5 | 4 | 8 | 3 | x | x
NC(=O)c1nsc(C(=O)N(c2ccccc2)C(C(=O)NCC2CCCO2)c2ccc3ncccc3c2)c1N (configuration not stated) | -19 | 2 | 59* | -144 | 2 | 6%
COc1cccc2c(SCC(=O)NN=Cc3ccc(O)c(O)c3)cc(C)nc12 | x | x | x | -40 | x | x
O=C(NCc1ccccc1)C1=C[C@H](c2ccccc2)C[C@H](OCc2ccc(CO)cc2)O1 | -17 | -2 | x | 1 | 1 | x
O=C(NCCN1CCCCC1)/C(=C/c1ccco1)NC(=O)c1ccccc1 | -13 | -2 | 79* | 2 | -8 | -2%
Cc1cccc(NCCNc2cccc(C)c2)c1 | 7 | -2 | 56* | 2 | x | -4%
CCN(C(=O)COC(=O)CNC(=O)c1ccc(C)c(C)c1)C1CCS(=O)(=O)C1 (configuration not stated) | 2 | 0 | 3 | 0 | -1 | x
Cc1cc(C)nc(NN=Cc2c(C)oc3ccccc23)n1 | x | x | x | 2 | x | x

Screening data: PubChem BioAssay, several laboratories
